Measurements taken from ChEMBL document CHEMBL1124154, “Polycyclic aryl- and heteroarylpiperazinyl imides as 5-HT1A receptor ligands and potential anxiolytic agents: synthesis and structure-activity relationship studies” (J Med Chem, 1988).
pKi: −log10 of the molar value.

Legend:
[1] = species on record: Rattus norvegicus; test: Concentration required to produce 50% block in avoidance responding in conditioned avoidance response test in rat; format: functional
Procedure, shortened: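 Trained rats in shelf-jump and/or discrete-trial conditioned avoidance paradigms. Drug given ip or po to at least five rats per dose, with a control session before each drug run. Trials without avoidance (avoidance block) were counted per dose as a percentage of total trials, with control set at 100%. AB50 was taken from a least-squares dose-effect regression line.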

[2] = molecular target: D(2) dopamine receptor (Rattus norvegicus) (UniProt P61169); test: In vitro inhibition of [3H]spiperone binding to dopamine receptor D2 from rat brain limbic tissue at 1 uM; format: tissue-based; settings: Limbic system
[3] = molecular target: T1, 5-hydroxytryptamine receptor 1A (Rattus norvegicus) (UniProt P19327); test: In vitro inhibition of [3H]-8-hydroxy-2-(di-n-propylamino)tetralin binding to 5-hydroxytryptamine 1A receptor from rat hippocampal tissue at 1 uM; settings: Hippocampus
T1 sequence (whole entry): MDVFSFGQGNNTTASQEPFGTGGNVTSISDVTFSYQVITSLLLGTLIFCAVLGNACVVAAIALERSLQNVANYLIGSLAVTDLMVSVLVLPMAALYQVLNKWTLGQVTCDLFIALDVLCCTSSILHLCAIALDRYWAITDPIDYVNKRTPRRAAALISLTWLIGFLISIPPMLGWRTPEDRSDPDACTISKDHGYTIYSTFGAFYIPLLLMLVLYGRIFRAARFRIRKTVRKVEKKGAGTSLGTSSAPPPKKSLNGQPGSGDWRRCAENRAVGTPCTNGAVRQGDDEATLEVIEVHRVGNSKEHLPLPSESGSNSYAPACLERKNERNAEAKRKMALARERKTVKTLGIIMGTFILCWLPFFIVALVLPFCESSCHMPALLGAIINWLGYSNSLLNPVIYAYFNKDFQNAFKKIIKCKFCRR

[4] = molecular target: D(2) dopamine receptor (Rattus norvegicus, UniProt P61169); test: In vitro inhibition of [3H]spiperone binding to Dopamine receptor D2 from rat brain limbic tissue; format: tissue-based, Limbic system
Procedure, shortened: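 Limbic tissue (nucleus accumbens, septum, olfactory tubercle) from Sprague-Dawley rats, washed membranes at 0.2-0.3 mg protein. Incubated with 0.3 nM [3H]spiroperidol and a range of drug concentrations, 10 min at 37 °C, in Tris buffer pH 7.1 with NaCl, KCl, CaCl2, ascorbate and pargyline. Filtered through GF/B and counted by scintillation. Nonspecific binding defined with 1 μM (+)-butaclamol.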

[5] = molecular target: T2, 5-hydroxytryptamine receptor 1A (Rattus norvegicus, UniProt P19327); test: In vitro inhibition of [3H]-8-hydroxy-2-(di-n-propylamino)tetralin binding to 5-hydroxytryptamine 1A receptor from rat hippocampal tissue.
T2 sequence (P19327 whole entry): T1 sequence (whole entry)

[6] = Partition coefficient (logP); format: physicochemical; settings: octanol/water

Sequence of D(2) dopamine receptor (Rattus norvegicus) (P61169 whole entry): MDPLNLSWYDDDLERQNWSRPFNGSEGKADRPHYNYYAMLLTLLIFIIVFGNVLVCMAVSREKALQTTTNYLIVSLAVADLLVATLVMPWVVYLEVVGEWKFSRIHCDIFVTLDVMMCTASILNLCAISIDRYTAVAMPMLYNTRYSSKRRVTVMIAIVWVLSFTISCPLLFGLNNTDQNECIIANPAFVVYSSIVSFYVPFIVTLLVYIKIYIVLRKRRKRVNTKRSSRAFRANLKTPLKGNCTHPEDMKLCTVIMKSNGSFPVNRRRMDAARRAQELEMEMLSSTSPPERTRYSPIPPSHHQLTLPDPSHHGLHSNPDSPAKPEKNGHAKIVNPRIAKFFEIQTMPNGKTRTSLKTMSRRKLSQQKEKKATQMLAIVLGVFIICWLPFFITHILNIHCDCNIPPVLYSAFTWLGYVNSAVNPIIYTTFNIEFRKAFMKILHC
Sequence of D(2) dopamine receptor (P61169 whole entry): as above

| Structure (SMILES) | AB50 [1] | inhibition [2] | inhibition [3] | pKi [4] | pKi [5] | logP [6] |
| --- | --- | --- | --- | --- | --- | --- |
| Cl.O=C1N(CCCCN2CCN(c3ncccn3)CC2)C(=O)C23C4CCC(C4)C12C1CCC3C1 (centres undefined) | 40 mg/kg | 63% | – | – | – | – |
| Cl.O=C1C2C3C=CC(C4CC34)C2C(=O)N1CCCCc1ccncc1 (centres undefined) | >40 mg/kg | 0% | 0% | – | – | – |
| O=C1C2C3C=CC(C4CC34)C2C(=O)N1CCCCN1CCN(c2ccc(Cl)nn2)CC1 (centres undefined) | 40 mg/kg | – | – | 5.63 | – | – |
| Cl.O=C1C2C3C=CC(C4CC34)C2C(=O)N1CCCCN1CCN(c2cccc(C(F)(F)F)c2)CC1 (centres undefined) | 44 mg/kg | 91% | – | – | 7.59 | – |
| O=C1C2C3CS(=O)(=O)CC3C2C(=O)N1CCCCN1CCN(c2cncc(Cl)n2)CC1 (centres undefined) | 40 mg/kg | 0% | 35% | – | – | – |
| O=C1C2C3C=CC(C4CC34)C2C(=O)N1CCCCN1CCN(c2cncc(Cl)n2)CC1 (centres undefined) | 40 mg/kg | – | – | – | – | – |
| O=C1C2C3C=CC(C3)C2C(=O)N1CCCCN1CCN(c2nccnc2Cl)CC1 (centres undefined) | 40 mg/kg | 48% | – | – | 7.43 | – |
| Cl.O=C1C2C3C=CC(C4CCC34)C2C(=O)N1CCCCN1CCN(c2cccc(C(F)(F)F)c2)CC1 (centres undefined) | 40 mg/kg | 99% | – | – | 7.24 | – |
| O=C1C2C3C=CC(C4CC34)C2C(=O)N1CCCCC1CCN(c2cncc(Cl)n2)CC1 (centres undefined) | 40 mg/kg | 21% | 8% | – | – | – |
| Cl.O=C1C2C3C=CC(CCC3)C2C(=O)N1CCCCc1ccncc1 (centres undefined) | 40 mg/kg | 6% | 0% | – | – | – |
| Cl.O=C1C2C3C=CC(C4C=CC43)C2C(=O)N1CCCCN1CCN(c2ccc(C(F)(F)F)cn2)CC1 (centres undefined) | >40 mg/kg | 31% | 40% | – | – | – |
| O=C1C2C3C=CC(C4CCC34)C2C(=O)N1CCCCN1CCN(c2ccc(Cl)nn2)CC1 (centres undefined) | >40 mg/kg | – | – | 5.72 | – | – |
| Cl.O=C1C2C3C=CC(C4C=CC43)C2C(=O)N1CCCCN1CCN(c2cccc(C(F)(F)F)c2)CC1 (centres undefined) | 40 mg/kg | 96% | – | – | 7.60 | – |
| O=C1C2C3C=CC(CCCC3)C2C(=O)N1CCCCN1CCN(c2cncc(Cl)n2)CC1 (centres undefined) | 25 mg/kg | – | – | – | – | – |
| Cl.O=C1C2C3CS(=O)(=O)CC3C2C(=O)N1CCCCN1CCN(c2ncccn2)CC1 (centres undefined) | >40 mg/kg | 0% | 44% | – | – | – |
| Cl.O=C1C2C3CCCC(CC3)C2C(=O)N1CCCCN1CCN(c2ncccn2)CC1 (centres undefined) | 40 mg/kg | 74% | – | – | 8.30 | – |
| O=C1[C@@H]2[C@H]3CC[C@H](C3)[C@@H]2C(=O)N1CCCCN1CCN(c2ncccn2)CC1 [TANDOSPIRONE] | 28 mg/kg | – | – | – | 8.05 | – |
| Cl.O=C1C2C3CCC(C4CC43)C2C(=O)N1CCCCN1CCN(c2cccc(C(F)(F)F)c2)CC1 (centres undefined) | >40 mg/kg | 92% | – | – | 7.70 | – |
| O=C1C2C3C=CC(C3)C2C(=O)N1CCCCN1CCN(c2ccc(Cl)nn2)CC1 (centres undefined) | 40 mg/kg | 19% | – | – | – | – |
| O=C1C2C3C=CC(C4CCC34)C2C(=O)N1CCCCN1CCN(c2cccc(Cl)c2)CC1 (centres undefined) | 40 mg/kg | 87% | – | – | 7.72 | – |
| Cl.O=C1N(CCCCN2CCN(c3cnccn3)CC2)C(=O)C23C4C=CC(C4)C12C1C=CC3C1 (centres undefined) | 40 mg/kg | 14% | – | – | 6.89 | – |
| O=C1N(CCCCN2CCN(c3cncc(Cl)n3)CC2)C(=O)C23C4CCC(C4)C12C1CCC3C1 (centres undefined) | 40 mg/kg | – | 23% | – | – | – |

| Structure (SMILES) | AB50 [1] | inhibition [2] | inhibition [3] | pKi [4] | pKi [5] | logP [6] |
| --- | --- | --- | --- | --- | --- | --- |
| O=C1C2C3C=CC(C4CCC34)C2C(=O)N1CCCCN1CCN(c2cncc(Cl)n2)CC1 (centres undefined) | 40 mg/kg | – | – | – | 6.72 | – |
| O=C1N(CCCCN2CCN(c3cncc(Cl)n3)CC2)C(=O)C23C4C=CC(C4)C12C1C=CC3C1 (centres undefined) | >40 mg/kg | – | 98% | – | – | – |
| O=C1C2C3CCCC(CC3)C2C(=O)N1CCCCN1CCN(c2cncc(Cl)n2)CC1 (centres undefined) | >40 mg/kg | 49% | – | – | 6.79 | – |
| Cl.O=C1C2C3CCCC(CC3)C2C(=O)N1CCCCN1CCN(c2cccc(C(F)(F)F)c2)CC1 (centres undefined) | >40 mg/kg | 97% | – | – | 7.77 | – |
| Cl.O=C1N(CCCCN2CCN(c3ncccn3)CC2)C(=O)C23C4C=CC(C4)C12C1C=CC3C1 (centres undefined) | 40 mg/kg | 53% | – | – | – | – |
| Cl.Cn1nnnc1N1CCN(CCCCN2C(=O)C3C4C=CC(C5CCC45)C3C2=O)CC1 (centres undefined) | 40 mg/kg | 39% | 47% | – | – | – |
| O=C1C2C3C=CC(C3)C2C(=O)N1CCCCN1CCN(c2cncc(Cl)n2)CC1 (centres undefined) | 40 mg/kg | 1% | 74% | – | – | – |
| O=C1C2C3C=CC(CCC3)C2C(=O)N1CCCCN1CCN(c2cncc(Cl)n2)CC1 (centres undefined) | 68 mg/kg | 43% | – | – | – | – |
| O=C1C2C3C=CC(C4C=CC43)C2C(=O)N1CCCCN1CCN(c2cccc(Cl)c2)CC1 (centres undefined) | >40 mg/kg | 3% | – | – | 7.39 | – |
| O=C1C2C3CCC(C4CC43)C2C(=O)N1CCCCN1CCN(c2nccnc2Cl)CC1 (centres undefined) | 61 mg/kg | 75% | – | – | 7.59 | – |
| O=C1C2C3CS(=O)(=O)CC3C2C(=O)N1CCCCN1CCN(c2nccnc2Cl)CC1 (centres undefined) | 40 mg/kg | 0% | 28% | – | – | – |
| COc1ccccc1N1CCN(CCCCN2C(=O)C3C4C=CC(C5C=CC54)C3C2=O)CC1.Cl (centres undefined) | 19 mg/kg | 100% | 100% | – | 8.89 | – |
| O=C1C2C3CCC(C4CC43)C2C(=O)N1CCCCN1CCN(c2cncc(Cl)n2)CC1 (centres undefined) | 40 mg/kg | 49% | 72% | – | – | – |
| Cl.O=C1C2C3CCC(C4CC43)C2C(=O)N1CCCCN1CCN(c2ncccn2)CC1 (centres undefined) | 34 mg/kg | – | – | – | – | 1.83 |
| O=C1C2CCCCC2C(=O)N1CCCCN1CCN(c2ncccn2)CC1 (centres undefined) | 6 mg/kg | – | – | 6.43 | – | – |
| O=C1C2C3C=CC(C4C=CC43)C2C(=O)N1CCCCN1CCN(c2cncc(Cl)n2)CC1 (centres undefined) | 40 mg/kg | 50% | – | – | – | – |
| Cl.O=C1C2C3CCCC(CC3)C2C(=O)N1CCCCN1CCN(c2ccc(C(F)(F)F)cn2)CC1 (centres undefined) | >40 mg/kg | 33% | 71% | – | – | – |
| CC(C)=C1C2C=CC1C1C(=O)N(CCCCN3CCN(c4cncc(Cl)n4)CC3)C(=O)C21 (centres undefined) | 40 mg/kg | – | – | 6.01 | – | – |
| O=C1C2C3CCC(C4CCC43)C2C(=O)N1CCCCN1CCN(c2cncc(Cl)n2)CC1 (centres undefined) | >40 mg/kg | – | – | – | 7.29 | – |
| O=C1C2C3C=CC(C4CC34)C2C(=O)N1CCCCN1CCN(c2cccc(Cl)c2)CC1 (centres undefined) | 40 mg/kg | 100% | – | – | 7.85 | – |
| Cl.O=C1C2C3C=CC(C4C=CC43)C2C(=O)N1CCCCN1CCN(c2cnccn2)CC1 (centres undefined) | 40 mg/kg | 13% | 46% | – | – | – |
| Cl.O=C1C2C3C=CC(C4CC34)C2C(=O)N1CCCCN1CCN(c2ccc(C(F)(F)F)cn2)CC1 (centres undefined) | 40 mg/kg | 40% | 55% | – | – | – |
